Data as given in ChEMBL document CHEMBL2434889, “New orally effective 3-(2-nitro)phenylpropanamide analgesic derivatives: synthesis and antinociceptive evaluation” (Eur J Med Chem, 2013).
Calls of active or inactive are those of the source.

Legend:
Mus musculus [1] = assay: Toxicity in mouse at 3 mg/kg, ip; format: organism-based; parameters: dose 3 mg/kg, route intraperitoneal; conditions: in vivo
Mus musculus [2] = assay: Antinociceptive activity in mouse assessed as inhibition of acetic acid-induced writhing response at 3 mg/kg, ip after 10 mins measured for 10 mins; format: functional; conditions: route intraperitoneal
Outline: (§1)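 Mice (20–24 g) dosed intraperitoneally, then given 0.5% aqueous acetic acid i.p. at 10 ml/kg. Stretches (back arching, pelvic rotation, hind-limb extension) were counted in an observation beaker for 10 min, starting 10 min after the acid. % inhibition is versus the control group. n = 50 mice for control and reference groups, 10 per other treatment. ANOVA with Fisher PLSD.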

Mus musculus [3] = assay: Antinociceptive activity in mouse assessed as inhibition of acetic acid-induced writhing response at 100 umol/kg, ip after 10 mins measured for 10 mins; format: functional; outline: as §1
Mus musculus [4] = assay: Antinociceptive activity in mouse assessed as inhibition of acetic acid-induced writhing response at 10 umol/kg, po after 10 mins measured for 10 mins; format: functional
Outline: (§2)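 Oral dosing, with 8 mice per treatment group. Writhing was induced by 0.5% aqueous acetic acid i.p. (10 ml/kg). Stretches were tallied over 10 min, beginning 10 min after the acid. % inhibition of constrictions is relative to the control group. Statistics by ANOVA and Fisher PLSD.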

Mus musculus [5] = assay: Antinociceptive activity in mouse assessed as inhibition of acetic acid-induced writhing response at 33.3 umol/kg, po after 10 mins measured for 10 mins; format: functional; outline: as §2
Mus musculus [6] = assay: Antinociceptive activity in mouse assessed as inhibition of acetic acid-induced writhing response at 100 umol/kg, po after 10 mins measured for 10 mins; format: functional; outline: as §2
Mus musculus [7] = assay: Toxicity in mouse assessed as effect on locomotion at 33 to 100 umol/kg, ip measured after 25 to 35 mins; format: organism-based; conditions: in vivo
Outline: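 Mice were injected ip with drug or saline and returned at once to photocell-beam cages for 1 h. Horizontal locomotion was scored as cage crossings and analysed over 25–35 min post-treatment, the same window as the writhing counts. Methylphenidate 10 mg/kg and haloperidol 0.5 mg/kg served as stimulant and depressant references. Statistics by Fisher PLSD.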

Mus musculus [8] = assay: Antinociceptive activity in mouse assessed as increase of forepaw licking latency at 100 umol/kg, ip measured after 15 to 60 mins by hot plate test; format: functional, organism-based
Outline: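 Hot-plate test at 55 °C with groups of 10 mice. Latency to forepaw licking was timed by stopwatch. Baseline was read twice before injection, and only mice reacting within 4–12 s were used. Readings were taken at 15, 30, 45 and 60 min after ip dosing, with a 30 s cutoff. Vehicle was physiological serum; morphine 5 mg/kg served as reference. Data are mean ± SEM, one-way ANOVA with Fisher PLSD.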

Mus musculus [9] = assay: Antinociceptive activity in mouse assessed as inhibition of acetic acid-induced writhing response at 15 mg/kg, ip after 10 mins measured for 10 mins; format: functional; conditions: route intraperitoneal; outline: as §1

Row | SMILES | Activity (Mus musculus [1]) | inhibition in vivo at 3 mg/kg (Mus musculus [2]) | also measured
1 | COc1ccc(N2CCN(C(=O)CCc3ccc4c(c3)OCO4)CC2)cc1 | Non-toxic | 2.4% | 
2 | O=C(CCc1cc2c(cc1[N+](=O)[O-])OCO2)Nc1ccccc1 | Non-toxic | 12.9% | 
3 | O=C(CCc1cc2c(cc1[N+](=O)[O-])OCO2)Nc1ccccn1 | Non-toxic | 10% | 
4 | O=C(CCc1cc2c(cc1[N+](=O)[O-])OCO2)N1CCN(CCO)CC1 | Non-toxic | 32.9% | 
5 | COc1ccc(CCC(=O)N2CCCCC2)cc1OC | Non-toxic | < 0% | 
6 | COc1ccc(N2CCN(C(=O)CCc3cc4c(cc3N)OCO4)CC2)cc1 | Non-toxic | 21.5% | 
7 | O=C(CCc1cc2c(cc1[N+](=O)[O-])OCO2)N1CCCCC1 | Non-toxic | 25.2% | inhibition in vivo at 100 µmol/kg (Mus musculus [3]): 44.8%
8 | COc1ccc(N2CCN(C(=O)CCc3cc4c(cc3[N+](=O)[O-])OCO4)CC2)cc1 | Non-toxic | 37.2% | inhibition in vivo at 10 µmol/kg (Mus musculus [4]): 28.6%; inhibition in vivo at 33.3 µmol/kg (Mus musculus [5]): 35.7%; inhibition in vivo at 100 µmol/kg (Mus musculus [6]): 40%; inhibition in vivo at 100 µmol/kg (Mus musculus [3]): 50%; Activity (Mus musculus [7]): Non-toxic; Activity (Mus musculus [8]): inactive
9 | CCCCCCNC(=O)CCc1cc2c(cc1[N+](=O)[O-])OCO2 | Non-toxic | 38.6% | inhibition in vivo at 100 µmol/kg (Mus musculus [3]): 26%
10 | O=C(CCc1cc2c(cc1[N+](=O)[O-])OCO2)N1CCOCC1 | Non-toxic | 31.4% | 
11 | CC1CCCCN1C(=O)CCc1ccc2c(c1)OCO2 (configuration not stated) | Non-toxic | 20.1% | 
12 | O=C(CCc1cc2c(cc1[N+](=O)[O-])OCO2)N1CCN(c2ccc(Cl)c(Cl)c2)CC1 | Non-toxic | 22% | 
13 | O=C(CCc1ccc2c(c1)OCO2)N1CCCCC1 | Non-toxic | 53% | 
14 | CC(=O)Oc1ccccc1C(=O)O [ASPIRIN] |  |  | inhibition in vivo at 100 µmol/kg (Mus musculus [6]): 31.2%; inhibition in vivo at 100 µmol/kg (Mus musculus [3]): 59%; inhibition in vivo at 15 mg/kg (Mus musculus [9]): 62.3%
15 | O=C(CCc1cc2c(cc1[N+](=O)[O-])OCO2)N1CCN(c2ccccc2)CC1 | Non-toxic | 21.5% | 
16 | COc1ccccc1N1CCN(C(=O)CCc2cc3c(cc2[N+](=O)[O-])OCO3)CC1 | Non-toxic | 4.8% | 
17 | COc1cc(CCC(=O)N2CCCCC2)c([N+](=O)[O-])cc1OC | Non-toxic | 33% | inhibition in vivo at 100 µmol/kg (Mus musculus [3]): 39.1%
18 | NC(=O)CCc1cc2c(cc1[N+](=O)[O-])OCO2 | Non-toxic | 14.8% | 
19 | COc1cc(CCC(=O)N2CCOCC2)c([N+](=O)[O-])cc1OC | Non-toxic | 15.3% | 
20 | O=C(CCc1cc2c(cc1[N+](=O)[O-])OCO2)N1CCN(c2ccc(F)cc2)CC1 | Non-toxic | 14.3% | 
21 | CCOC(=O)CCc1cc2c(cc1[N+](=O)[O-])OCO2 | Non-toxic | 40.5% | 
